The results in this text go back to ChEMBL document CHEMBL2429740, “The synthesis and SAR study of phenylalanine-derived (Z)-5-arylmethylidene rhodanines as anti-methicillin-resistant Staphylococcus aureus (MRSA) compounds” (2013).

What all share (type): functional
Experiment [1] concerns Staphylococcus aureus. Kind of experiment: Ratio of MIC for methicillin-resistant Staphylococcus aureus ATCC 700787 in absence of 10% FBS to MIC for methicillin-resistant Staphylococcus aureus ATCC 700787 in presence of 10% FBS. An outline of the steps:
(§1)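 MIC determined by the same turbidity-based microdilution method, once in standard medium and once in medium with 10% fetal serum added, to probe serum protein binding. The ratio is the MIC without serum over the MIC with serum, for each strain.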

Experiment [2] concerns Staphylococcus aureus. Kind of experiment: Ratio of MIC for methicillin-resistant Staphylococcus aureus CA ATCC BAA-1680 in absence of 10% FBS to MIC for methicillin-resistant Staphylococcus aureus CA ATCC BAA-1680 in presence of 10% FBS. An outline of the steps: as §1
Experiment [3] relates to Staphylococcus aureus. Description: Ratio of MIC for methicillin-resistant Staphylococcus aureus ATCC 34404 in absence of 10% FBS to MIC for methicillin-resistant Staphylococcus aureus ATCC 34404 in presence of 10% FBS. An outline of the steps:
as §1

Experiment [4] deals with Staphylococcus aureus. Description: Ratio of MIC for methicillin-resistant Staphylococcus aureus ATCC BAA-39 in absence of 10% FBS to MIC for methicillin-resistant Staphylococcus aureus ATCC BAA-39 in presence of 10% FBS. An outline of the steps:
as §1

Experiment [5] deals with Staphylococcus aureus. Kind of experiment: Ratio of MIC for methicillin-resistant Staphylococcus aureus ATCC 700698 in absence of 10% FBS to MIC for methicillin-resistant Staphylococcus aureus ATCC 700698 in presence of 10% FBS. An outline of the steps:
as §1

Experiment [6] deals with Staphylococcus aureus. Description: Ratio of MIC for methicillin-resistant Staphylococcus aureus ST239 HS770 in absence of 10% FBS to MIC for methicillin-resistant Staphylococcus aureus ST239 HS770 in presence of 10% FBS. Put shortly: as §1
In experiment [7] the test system is Staphylococcus aureus. Description: Antibacterial activity against methicillin-resistant Staphylococcus aureus ATCC 700698 by microdilution technique. Background: Dilution methods test growth across graded concentrations, often in twofold steps.
In experiment [8] the test system is Staphylococcus aureus. Kind of experiment: Antibacterial activity against methicillin-resistant Staphylococcus aureus ATCC BAA-39 by microdilution technique.
The test system of experiment [9] is Staphylococcus aureus. Kind of experiment: Antibacterial activity against methicillin-resistant Staphylococcus aureus ATCC 700787 by microdilution technique.
For experiment [10], the system named is Staphylococcus aureus. Description: Antibacterial activity against methicillin-resistant Staphylococcus aureus CA ATCC BAA-1680 by microdilution technique.
In experiment [11] the test system is Staphylococcus aureus. Kind of experiment: Antibacterial activity against methicillin-resistant Staphylococcus aureus ATCC 34404 by microdilution technique.
Experiment [12] has as its system Staphylococcus aureus. Description: Antibacterial activity against methicillin-resistant Staphylococcus aureus ST239 HS770 by microdilution technique.

In brackets after ≈: the same amount, converted by molar mass.

In the case of `O=C(O)[C@H](Cc1ccccc1)N1C(=O)/C(=C/c2cccc(Oc3ccc(Cl)c(Cl)c3)c2)SC1=S`, the Ratio in the experiment with Staphylococcus aureus [1], with Staphylococcus aureus [2], in the experiment on Staphylococcus aureus [3], in the experiment on Staphylococcus aureus [4], in the experiment on Staphylococcus aureus [5] and in the experiment on Staphylococcus aureus [6] was 2 throughout. In addition, the MIC worked out at 1.95 µg/mL (≈ 3.68 µM) in the experiment with Staphylococcus aureus [7]; 1.95 µg/mL (≈ 3.68 µM) against Staphylococcus aureus [8]; 3.9 µg/mL (≈ 7.35 µM) in the experiment on Staphylococcus aureus [9]; 1.95 µg/mL (≈ 3.68 µM) in the experiment on Staphylococcus aureus [10]; 0.98 µg/mL (≈ 1.85 µM) in the experiment on Staphylococcus aureus [11].
As for `O=C(O)[C@H](Cc1ccccc1)N1C(=O)/C(=C/c2cccc(-c3ccccc3)c2)SC1=S`, the Ratio in the experiment on Staphylococcus aureus [1], with Staphylococcus aureus [2], in the experiment with Staphylococcus aureus [3], with Staphylococcus aureus [4], with Staphylococcus aureus [5] and in the experiment on Staphylococcus aureus [6] was 2 each time. For the same molecule, the MIC amounted to 1.95 µg/mL (≈ 4.38 µM) in the experiment on Staphylococcus aureus [12]; 1.95 µg/mL (≈ 4.38 µM) in the experiment with Staphylococcus aureus [7]; 0.98 µg/mL (≈ 2.2 µM) with Staphylococcus aureus [8]; 1.95 µg/mL (≈ 4.38 µM) against Staphylococcus aureus [9]; 1.95 µg/mL (≈ 4.38 µM) in the experiment on Staphylococcus aureus [10]; 0.98 µg/mL (≈ 2.2 µM) against Staphylococcus aureus [11].
With `O=C(O)[C@@H](Cc1ccccc1)N1C(=O)/C(=C/c2cccc(Oc3cccc(Cl)c3)c2)SC1=S`, the Ratio with Staphylococcus aureus [1], in the experiment on Staphylococcus aureus [2], with Staphylococcus aureus [3], in the experiment on Staphylococcus aureus [4], in the experiment with Staphylococcus aureus [5] and with Staphylococcus aureus [6] was 2 each time. Further, the MIC against Staphylococcus aureus [12] was found to be 1.95 µg/mL (≈ 3.93 µM); in the experiment on Staphylococcus aureus [7], 3.9 µg/mL (≈ 7.86 µM); in the experiment on Staphylococcus aureus [8], 1.95 µg/mL (≈ 3.93 µM); with Staphylococcus aureus [9], 3.9 µg/mL (≈ 7.86 µM); with Staphylococcus aureus [10], 1.95 µg/mL (≈ 3.93 µM); against Staphylococcus aureus [11] it was 0.98 µg/mL (≈ 1.98 µM).

A word on the MIC: it is the lowest concentration that inhibits growth of the organism. Low values mean a more susceptible organism, high ones a less susceptible organism.
